Reference: ChEMBL document CHEMBL1143585, “Synthesis of some cryptolepine analogues, assessment of their antimalarial and cytotoxic activities, and consideration of their antimalarial mode of action” (J Med Chem, 2005)

Columns and labels:
Mus musculus [1] = assay: Mean survival time taken as number of days before illness due to Plasmodium berghei when mice (Mus musculus) treated with 50 mg/kg dose for 4 days; format: functional
How it was run: (§1)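 Peters' 4-day suppressive test in female BALB/c mice (18-20 g), five per group. Each mouse got 1 × 10^7 P. berghei ANKA-infected erythrocytes iv. Drug was given ip in 0.2 mL daily for 4 consecutive days. Survival time was the number of days before signs of malaria illness, compared with untreated infected controls.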

Plasmodium falciparum [2] = assay: […] accumulation into acidic parasitic food vacuole at pH=5.5; format: functional
MAC15A [3] = assay: Ratio of cytotoxic to that of antiplasmodial activity was determined; format: functional, Mus musculus
Plasmodium falciparum [4] = assay: In vitro antiplasmodial activity for Plasmodium falciparum; format: functional, organism-based
How it was run: (§2)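 P. falciparum K1 ring-stage cultures in human A+ erythrocytes (RPMI 1640, A+ serum, glucose), at 2.5% hematocrit and 1% parasitemia. Two-fold serial dilutions in duplicate, final DMSO ≤0.5%. Incubated 48 h at 37 °C under 93% N2/3% O2/4% CO2. Growth read as parasite lactate dehydrogenase activity (APAD/NBT, 550 nm). IC50 by linear regression; at least three separate determinations.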

Mus musculus [5] = assay: In vivo antimalarial activity of compound against Plasmodium berghei in mice (Mus musculus) at dose of 50 mg/kg treated for 4 days; format: functional
Mus musculus [6] = assay: In vivo antimalarial activity of compound against Plasmodium berghei was determined as suppression of parasitemia in mice (Mus musculus) at 50 mg/kg treated for 4 days; format: functional
[7] = Ionization constant for the compound; format: physicochemical
Plasmodium falciparum [8] = assay: Normalized IC50 as product of antiplasmodial IC50 and vacuolar accumulation IC50; format: functional, organism-based
Plasmodium falciparum [9] = assay: […] accumulation into acidic parasitic food vacuole (pH=5.5) relative to Cryptolepine; format: functional
How it was run: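 Calculated from each compound's spectrophotometric pKa via a pH-trapping equation, assuming food-vacuole pH 5.5 and external pH 7.4. The result is expressed relative to cryptolepine's ratio. pKa came from UV spectra (0.05 mg mL-1) in at least seven buffers of pH 5.8–13.0, plus 0.1 M NaOH and 0.1 M HCl. pKa was taken as the midpoint of the λmax absorbance plot. Two experiments per compound.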

Mus musculus [10] = species on record: Mus musculus; assay: Mean survival time taken as number of days before illness due to Plasmodium berghei in untreated mice (Mus musculus); format: functional; how it was run: as §1
[11] = molecular target: T1, Histidine-rich protein PFHRP-II (Plasmodium falciparum) (UniProt P05227); assay: Antiplasmodial activity as IC50 against Beta-hematin formation; format: functional
T1 sequence (whole entry): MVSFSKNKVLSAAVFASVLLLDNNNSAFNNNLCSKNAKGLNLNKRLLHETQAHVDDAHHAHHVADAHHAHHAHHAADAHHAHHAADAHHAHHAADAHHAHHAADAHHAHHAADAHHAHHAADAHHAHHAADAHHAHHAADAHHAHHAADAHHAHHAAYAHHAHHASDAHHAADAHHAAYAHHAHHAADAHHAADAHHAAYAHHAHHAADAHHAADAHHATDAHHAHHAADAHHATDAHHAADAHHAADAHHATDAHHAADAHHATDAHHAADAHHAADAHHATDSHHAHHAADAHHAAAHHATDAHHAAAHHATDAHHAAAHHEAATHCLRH
How it was run: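 β-Hematin inhibition (BHIA) assay: hemin (0.4 µmol/well) in DMSO with compound at 0.25–2 (or 4) molar equivalents to hemin, in triplicate. Final DMSO was 25%. Formation started with 8 M acetate buffer pH 5.0, then 37 °C for 18 h. The centrifuged pellet was dissolved in 0.1 M NaOH and read at 405 nm. BHIA50 is the drug equivalents relative to hemin giving 50% inhibition.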

Plasmodium falciparum [12] = assay: In vitro antiplasmodial concentration against multidrug-resistant Plasmodium falciparum K1; format: functional, organism-based; how it was run: as §2
MAC15A [13] = assay: Cytotoxicity against MAC15A mouse adenocarcinomas of the colon cells; format: functional, cell-based
How it was run: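 MTT assay. MAC15A cells were seeded at 2 × 10^3 per well and attached overnight at 37 °C, 5% CO2. Drugs were dissolved in DMSO and diluted in medium (max 0.1% DMSO), eight wells per concentration, 96 h exposure. MTT (0.5 mg/mL) was then added for 24 h. Formazan was dissolved in DMSO and read at 550 nm. Survival is relative to vehicle control; IC50 from triplicate experiments.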

Mus musculus [14] = assay: In vivo antimalarial activity of compound against Plasmodium berghei in mice (Mus musculus) at dose of 20 mg/kg treated for 4 days; c = toxic after 2nd dose; format: functional, organism-based; parameters: dose 20 mg/kg
Mus musculus [15] = assay: In vivo antimalarial activity of compound against Plasmodium berghei was determined as suppression of parasitaemia in mice (Mus musculus) at 20 mg/kg treated for 4 days; c=toxic after the 2nd dose; format: functional, organism-based; parameters: dose 20 mg/kg
Mus musculus [16] = species on record: Mus musculus; assay: Mean survival time taken as number of days before illness due to Plasmodium berghei in […] mice (Mus musculus); c=toxic after the 2nd dose; format: functional, organism-based
Mus musculus [17] = assay: Mean survival time taken as number of days before illness due to Plasmodium berghei when mice (Mus musculus) treated with 20 mg/kg dose for 4 days; c=toxic after the 2nd dose; format: functional, organism-based; parameters: dose 20 mg/kg
Mus musculus [18] = assay: In vivo antimalarial activity of compound against Plasmodium berghei was determined as suppression of parasitaemia in mice (Mus musculus) at 10 mg/kg treated for 4 days; format: functional
Mus musculus [19] = assay: In vivo antimalarial activity of compound against Plasmodium berghei in mice (Mus musculus) at dose of 10 mg/kg treated for 4 days; format: functional
Mus musculus [20] = assay: Mean survival time taken as number of days before illness due to Plasmodium berghei when mice (Mus musculus) treated with 10 mg/kg dose for 4 days; g=mice (Mus musculus) survived the test; format: functional, organism-based; parameters: dose 10 mg/kg; how it was run: as §1
Mus musculus [21] = assay: In vivo antimalarial activity of compound against Plasmodium berghei in mice (Mus musculus) at dose of 25 mg/kg treated for 4 days; format: functional
How it was run: (§3)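 Peters 4-day suppressive test in female BALB/c mice (18–20 g), five per group. Mice were infected iv with 1 × 10^7 P. berghei ANKA-infected erythrocytes. Drug was given ip daily for four consecutive days. Blood smears were taken on day 5, and % parasitemia suppression was calculated against untreated infected controls. Survival was recorded as days until signs of malaria illness.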

Mus musculus [22] = assay: In vivo antimalarial activity of compound against Plasmodium berghei was determined as suppression of parasitemia in mice (Mus musculus) at 25 mg/kg treated for 4 days; format: functional; how it was run: as §3
Mus musculus [23] = assay: Mean survival time taken as number of days before illness due to Plasmodium berghei when mice (Mus musculus) treated with 25 mg/kg dose for 4 days; format: functional; how it was run: as §1

| SMILES | Ratio (MAC15A [3]) | IC50 (Plasmodium falciparum [4]; Plasmodium falciparum) [nM] | BHIA50 [11] | IC50 (MAC15A [13]; Mus musculus, MAC15A) [µM] | further results |
| --- | --- | --- | --- | --- | --- |
| C[n+]1c2ccc(F)cc2cc2[nH]c3ccccc3c21.[Cl-] | 3.96 | 1210 | 1.24 | 4.79 | Mean survival time (Mus musculus [1]): 5 days; Vascular accumulation ratio (Plasmodium falciparum [2]): 79.41; Parasitemia (Mus musculus [5]): 5.98%; Suppression of parasitemia (Mus musculus [6]): 55.1%; pKa [7]: 11.2; IC50 (Plasmodium falciparum [8]): 1.21 µM; Ratio (Plasmodium falciparum [9]): 1; Mean survival time (Mus musculus [10]): 5 days; IC50 (Plasmodium falciparum [12]): 1210 nM |
| C[n+]1c2c(Cl)cccc2cc2[nH]c3ccccc3c21.[Cl-] | 0.76 | 4690 |  | 3.54 |  |
| C[n+]1c2cc(Cl)ccc2cc2[nH]c3ccc(Br)cc3c21.[Cl-] | 30.8 | 37 |  | 1.14 |  |
| C[n+]1c2ccc(Cl)cc2cc2[nH]c3ccccc3c21.[Cl-] | 13.5 | 166 |  | 2.24 |  |
| C[n+]1c2ccccc2cc2[nH]c3ccccc3c21.O=S(=O)([O-])O |  |  | 1.64 |  | Vascular accumulation ratio (Plasmodium falciparum [2]): 79.43; pKa [7]: 11.8 |
| C[n+]1c2ccccc2c(Cl)c2[nH]c3cc(Cl)ccc3c21 |  |  | 0.96 |  | Vascular accumulation ratio (Plasmodium falciparum [2]): 37.94; pKa [7]: 7.35; IC50 (Plasmodium falciparum [8]): 12.9 µM |
| C[n+]1c2ccccc2cc2[n-]c3ccccc3c21.Cl [CRYPTOLEPINE HYDROCHLORIDE] | 8.98 | 440 |  | 3.95 | Parasitemia (Mus musculus [14]): Toxic after second dose; Suppression of parasitemia (Mus musculus [15]): Toxic after second dose; Mean survival time (Mus musculus [16]): Toxic after second dose; Mean survival time (Mus musculus [17]): Toxic after second dose |
| CCN(CC)CCCC(C)Nc1ccnc2cc(Cl)ccc12.O=P(O)(O)O.O=P(O)(O)O (configuration not stated) [CHLOROQUINE PHOSPHATE] |  |  | 1.44 |  | Suppression of parasitemia (Mus musculus [18]): 100%; Parasitemia (Mus musculus [19]): 0%; Mean survival time (Mus musculus [20]): Mice survived; Mean survival time (Mus musculus [10]): 8.56 days |
| C[n+]1c2ccccc2cc2[nH]c3cc(Cl)ccc3c21.[Cl-] | <8.15 |  |  |  | IC50 (Plasmodium falciparum [4]): > 1000 nM; IC50 (MAC15A [13]; mac15a): 8.15 µM |
| C[n+]1c2cc(Cl)c(Cl)cc2cc2[nH]c3ccccc3c21.[Cl-] | 9.33 | 356 |  | 3.32 |  |
| C[n+]1c2ccc(Cl)c(Cl)c2cc2[nH]c3ccccc3c21.[Cl-] | 21.7 | 88 |  | 1.91 |  |
| C[n+]1c2ccc(Cl)cc2cc2[nH]c3ccc(Br)cc3c21.[Cl-] | 57.7 | 30 |  | 1.73 | Parasitemia (Mus musculus [21]): 0.97%; Suppression of parasitemia (Mus musculus [22]): 91.85%; Mean survival time (Mus musculus [10]): 11.8 days; Mean survival time (Mus musculus [23]): 15.4 days |
